# CHRM4 antagonist – antagonists of human muscarinic M4 receptor (CHRM4) | P08173 | CHO-hM4 cells, ACh EC80, Fluo-8 calcium fluorescence | inhibition, % at 3 µM | hit rate 0.73% among 360,000 | AID 624125;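 active = inhibition above its plate's cutoff, the mean inhibition of sample wells plus 3 SD, cut at about 27% in these data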
# Target sequence (P08173 whole entry, looked up): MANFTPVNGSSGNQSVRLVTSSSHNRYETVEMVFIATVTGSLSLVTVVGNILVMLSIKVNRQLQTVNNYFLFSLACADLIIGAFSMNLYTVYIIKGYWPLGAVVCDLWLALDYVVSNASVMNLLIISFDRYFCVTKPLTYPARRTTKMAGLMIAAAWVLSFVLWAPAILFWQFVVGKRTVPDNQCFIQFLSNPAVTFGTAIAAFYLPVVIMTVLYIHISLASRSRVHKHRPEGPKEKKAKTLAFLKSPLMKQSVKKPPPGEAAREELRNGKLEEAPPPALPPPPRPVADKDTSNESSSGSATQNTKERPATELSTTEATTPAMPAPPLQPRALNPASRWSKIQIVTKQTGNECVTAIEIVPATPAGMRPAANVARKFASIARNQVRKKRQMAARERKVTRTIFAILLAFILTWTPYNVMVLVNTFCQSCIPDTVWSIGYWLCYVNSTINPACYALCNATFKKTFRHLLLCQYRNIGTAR
# M5 PAM – positive allosteric modulators of human muscarinic M5 receptor; P08912; CHO-K1 hM5, Fluo-8 calcium, ACh EC20 PAM; 0% = ACh EC20, 100% = ACh EC100; activation, % at 3 µM; hit rate 0.3% among 360,000; AID 624038;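 active = activation above the run cutoff, the mean activation of all test compounds plus 3 SD, cut at about 18% in these data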
#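 Measured by: Fluo-8 calcium fluorescence; material: human M5 receptor in CHO-K1 cells; schedule: Post-acetylcholine fluorescence recording 140 s; benchmarks: low control EC20 acetylcholine (0%), high control EC100 acetylcholine (100%); read-out: Max/basal fluorescence ratio as % of EC20–EC100 ACh window; compound: single dose, 3 µM nominal final test concentration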
# CHRM5 agonist – agonists of human muscarinic M5 receptor (CHRM5) | P08912 | CHO-K1 hM5 cells, Fluo-8 calcium fluorescence; 0% DMSO wells, 100% maximal acetylcholine response | activation, % at 3 µM | hit rate 0.19% among 360,000 | AID 624037;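 active = activation above the run's mean over test compounds plus 3 SD, cut at about 23% in these data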;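 also: signal is peak over basal fluorescence ratio across the kinetic read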
# M5 antag – antagonists of human muscarinic M5 receptor (CHRM5); inhibition, % at 3 µM; CHO-hM5 cells, Fluo-8 calcium fluorescence, ACh EC80; hit rate 0.59% among 360,000; AID 624040;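 active = inhibition above a per-plate cutoff, the mean of that plate's test compounds plus 3 SD, cut at about 27% in these data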
# CHRM4 PAM – potentiates acetylcholine response at human M4 receptor | P08173 | CHO-K1 hM4/Gqi5, Fluo-8 calcium fluorescence, ACh EC20; 0% = ACh EC20, 100% = maximal ACh | activation, % at 3 µM | hit rate 0.4% among 360,000 | AID 624126;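 active = activation above its plate's cutoff, the mean activation of sample wells plus 3 SD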
# CHRM4 agonist – CHRM4 agonism in calcium assay; CHO-K1 hM4/Gqi5, Fluo-8 calcium fluorescence; vehicle 0%, full acetylcholine response 100%; activation, % at 3 µM; hit rate 0.14% among 360,000; AID 624127; P08173;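 active = activation above the run mean over all test wells plus 3 SD, cut at about 32% in these data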;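 also: peak over basal fluorescence ratio per well then scaled between controls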
# A number is an active result; – = inactive. Hits are enriched below; roughly 1.9% of the tested compounds scored in any of these assays.
SMILES,CHRM4 antagonist,M5 PAM,CHRM5 agonist,M5 antag,CHRM4 PAM,CHRM4 agonist
O=C(NCC1CCN(Cc2ccccc2F)CC1)C1CCCN(c2ncnc3c2nc2n3CCCCC2)C1 (stereo unspecified),52,–,–,–,–,–
Cc1onc(C(=O)NC2CCCCC2)c1[N+](=O)[O-],–,–,–,–,–,–
CCn1c(=O)c2cc(C(=O)NCCN(C)C)sc2c2ccccc21,–,19.1,–,–,–,–
O=C(O)c1ccccc1C(=O)c1ccc(N2CCCC2)c([N+](=O)[O-])c1,–,–,–,–,–,–
COc1ccccc1C(=O)Oc1ccc(C(C)(C)C)cc1,–,26.0,–,–,–,–
COc1ccc(-c2csc(C(C)(O)c3cccc(F)c3)n2)cc1 (stereo unspecified),37,–,–,–,–,–
O=C(NC1CCCC1)C1c2ccccc2OCC(=O)N1CCCN1CCOCC1 (stereo unspecified),–,–,–,–,–,–
O=C(Nc1ccc(Cl)cc1)N(C1=NCCC1)c1ccc(OC(F)F)cc1,–,–,–,27.3,–,–
Cc1csc2nc(COC(=O)c3ccc(Cl)c([N+](=O)[O-])c3)cc(=O)n12,–,–,–,–,–,–
O=C(CSCc1ccc(C(=O)O)cc1)Nc1ccc2ccccc2c1,34.1,–,–,–,–,–
CCCCCCCCCCCCCCCC[n+]1cccc2ccccc21,52,–,–,64,–,–
Cc1ccsc1C(=O)NCCc1nnc2ccccn12,–,–,–,–,–,–
CCOC(=O)c1oc2ccccc2c1NC(=O)C(C)(C)C,–,–,–,–,–,–
COC(=O)c1ccc(/C=C(\C#N)c2nc3ccccc3s2)cc1,–,–,–,–,–,–
C/C(=N\Nc1ncnc2sc(C)c(C)c12)c1ccccn1,–,22,–,–,–,–
COc1ccc(F)cc1-c1cc(NC=O)c2ncc(-c3cc(OC)c(OC)c(OC)c3)n2c1,–,–,–,–,–,–
Cc1occc1C(=O)Nc1sc2c(c1C(N)=O)CCC(C(C)(C)C)C2 (stereo unspecified),–,–,–,–,29.1,–
CC(NC(=O)CN1CCN(CC(=O)Nc2ccccc2Cl)CC1)c1ccc(Br)cc1 (stereo unspecified),–,–,–,–,–,–
COc1ccc([N+](=O)[O-])cc1NC1CCN(C(=O)c2cccs2)CC1,–,–,–,–,17.7,–
O=C(NCc1cccc(Cl)c1)c1cccc2c(-c3cccnc3)coc12,–,–,–,–,–,–
CCCCn1nc(C(=O)Nc2c(C)n(C)n(-c3ccccc3)c2=O)c2ccccc2c1=O,–,–,–,–,–,–
COc1ccccc1C(CNC(=O)c1cccc(S(=O)(=O)N2CCCc3ccccc32)c1)N(C)C (stereo unspecified),–,–,–,67.4,–,–
N#C/C(=C\c1ccccn1)c1nc2ccccc2s1,–,–,43.7,–,–,–
COC(=O)CS(=O)(=O)c1nnc([C@H](Cc2ccccc2)NC(=O)OC(C)(C)C)o1,77,–,–,–,–,–
Cn1c(=O)cc(SCC(=O)NCCC2=CCCCC2)c2ccc(Cl)cc21,–,–,–,–,–,–
SMILES,CHRM4 antagonist,M5 PAM,CHRM5 agonist,M5 antag,CHRM4 PAM,CHRM4 agonist
O=C(CSc1nc(C(F)(F)F)cc(=O)[nH]1)Nc1cccc2ccccc12,–,–,–,–,22,–
C[N+]1(CC(O)c2ccccc2)CCCCCC1 (stereo unspecified),–,–,–,–,–,–
COc1ccc(C(=O)NNC(=S)NC(=O)C(C)(C)C)cc1,–,–,27.2,–,–,87.6
CC(C)c1ccc(CN2CCC(C)(Oc3ccc(Cl)cc3)C2)cc1 (stereo unspecified),–,–,–,–,–,–
Cc1cc(N2CCC(C)CC2)c(F)cc1[N+](=O)[O-],–,–,–,–,–,–
Cc1ccccc1S(=O)(=O)NC(=O)C1(C)CCN1C(=O)COc1ccc(Cl)cc1 (stereo unspecified),–,–,–,–,–,–
O=C(NCc1ccccc1)C1c2ccccc2OCC(=O)N1CC(F)(F)F (stereo unspecified),–,–,–,–,–,–
CCC1CCCCN1CCCNC(=O)CNC(=O)c1nn(-c2ccc(OC)c(Cl)c2)c(=O)c2ccccc12 (stereo unspecified),37.2,–,–,–,–,–
CCC(C)(C(=O)Nc1ccc(OC)cc1)N(C)C(=O)Cn1nnnc1N (stereo unspecified),–,19.4,–,–,–,–
CC(C)(C)c1nnc(N/N=C/c2cc(Br)ccc2O)n(N)c1=O,34,–,–,–,–,–
CCN1CCN(C2=C(NS(=O)(=O)c3ccc(NC(C)=O)cc3)C(=O)c3ccccc3C2=O)CC1,–,–,–,–,–,–
CN(C(=O)COC(=O)CNC(=O)c1ccccc1F)C1CCCCC1,–,–,–,–,23.2,–
COc1cc(OC)c(NC(=O)c2c(-c3ccccc3)noc2C)cc1Cl,–,18.4,–,–,–,–
Cn1cc(Cl)c(C(=O)Nc2nc3ccc([N+](=O)[O-])cc3s2)n1,–,22,–,–,–,–
CC1Cc2ccccc2N1S(=O)(=O)c1cccc(C(=O)NCc2ccco2)c1 (stereo unspecified),–,–,–,–,–,–
O=C(CN1C(=O)c2ccccc2C1=O)NC1CCC(O)CC1 (stereo unspecified),–,–,–,–,–,–
Cc1ccc(S(=O)(=O)N2CCN(C(=O)COC(=O)CC(C)c3ccccc3)CC2)c(C)c1 (stereo unspecified),–,–,–,–,–,–
Cc1nc(NC(=O)C(C)(C)C)sc1C(=O)Cn1cc(-c2ccc(C(C)(C)C)cc2)nn1,–,–,–,–,–,–
O=C(NC1CCCCC1)N1CCc2ccccc2C1,–,–,–,–,–,–
COc1ccc(NC(=O)/C(=C\c2ccc(OS(=O)(=O)c3ccc(C)cc3)cc2)NC(=O)c2ccccc2)cc1,–,–,–,–,–,–
CCC(c1nnnn1-c1ccc(OC)cc1)N1CCN(C/C=C/c2ccccc2)CC1 (stereo unspecified),–,–,–,–,–,–
O=C(CCC1CCN(Cc2nccs2)CC1)Nc1ccccc1,–,–,–,29,–,–
Oc1ccccc1-n1c(-c2ccccc2)ccc1-c1ccccc1,–,–,–,–,–,–
CC(C1CC2CCC1C2)n1c(-c2ccco2)n[nH]c1=S (stereo unspecified),–,–,–,29,–,–
CCOC(=O)c1cn(Cc2ccccc2)c(C(=O)OC(C)(C)C)c1O,–,–,–,–,–,81
C=CCOc1ccc(C(=O)Nc2ncn[nH]2)cc1,–,–,–,–,–,–

# Compound activity as filed in PubChem.
